Results on 42 compounds are retold here after ChEMBL document CHEMBL1144352, “Effects of flavonoids on cell proliferation and caspase activation in a human colonic cell line HT29: an SAR study” (2005).

Holding throughout (type): functional
Test [1] deals with HT-29. Put plainly: Caspase 3/7 activity is expressed as ratio of caspase activation in treated human colonic cell line (HT-29) to that of untreated control cells after 5 hr. Put shortly:
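Caspase 3/7 measured with ApopOne kit. HT-29 cells were seeded at 15 000/well and exposed to test molecule for 5 h. Reagent containing caspase substrate and lysis buffer was then added, followed by 45 min at 37 °C. Fluorescence read at excitation 485 nm and emission 538 nm. Reported as ratio of treated to untreated control, mean of duplicate wells on one plate.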

Test [2] has as its system HT-29. Put plainly: Antiproliferative effect against human colonic cell line (HT-29) after 24 hr at a concentration of 50 uM. Put shortly: (§1)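 HT-29 cells plated at 15 000/well in DMEM with 5% fetal calf serum for 24 h, then medium replaced with fresh medium containing compound at 50 µM plus 200 µM sodium ascorbate. After incubation, neutral red (50 µg/mL) uptake for 2 h, formaldehyde/CaCl2 fixation, ethanol:acetic acid extraction, OD 550 nm. Result as % of control cells, mean ± SD, n > 18 wells, ≥4 experiments.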

Test [3] deals with HT-29. Nature of the test: Antiproliferative effect against human colonic cell line (HT-29) after 6 hr at a concentration of 50 uM. The gist of the method: as §1

For the compound `COc1ccc(-c2oc3cc(O)cc(O)c3c(=O)c2OC)cc1OC`, in the test on HT-29 [1], the Caspase induction is listed as 1.1. Moreover, the values for the Activity in the test with HT-29 [2] and in the test with HT-29 [3] were 74.2 and 87.9, respectively.

On to `COc1cc(OC)c(-c2oc3cc(O)cc(O)c3c(=O)c2OC)cc1OC`, for which the Activity stood at 92.5 in the test with HT-29 [2] and 90 with HT-29 [3].

Consider `CC(C)=CCC/C(C)=C/Cc1c(O)cc(O)c2c(=O)cc(-c3ccccc3)oc12`, for which the Caspase induction in the test with HT-29 [1] is reported as 9. The values for the Activity with HT-29 [2] and in the test on HT-29 [3] were 7.6 and 18, respectively.

For `CC(C)=CCC/C(C)=C/Cc1c(O)cc2oc(-c3ccccc3)cc(=O)c2c1O`, the Caspase induction in the test on HT-29 [1] came out at 1.9. For the same compound, the Activity in the test on HT-29 [2] came out at 53.9; in the test on HT-29 [3], 58.2.

As to `COc1ccc(-c2oc3cc(O)cc(O)c3c(=O)c2O)cc1` [KAEMPFERIDE], the Caspase induction in the test on HT-29 [1] is listed as 1. The Activity is recorded as 84.7 in the test on HT-29 [2] and 99.77 with HT-29 [3].

Turning to `C=CC(C)(CCC=C(C)C)c1c(O)cc(O)c2c(=O)cc(-c3ccccc3)oc12` (configuration not stated), the Caspase induction in the test with HT-29 [1] was 8.9. Moreover, the values for the Activity in the test on HT-29 [2] and in the test with HT-29 [3] were 28.1 and 28.4, respectively.

Turning to `O=c1c(O)c(-c2ccc(O)cc2)oc2cc(O)cc(O)c12` [KAEMPFEROL], the Caspase induction in the test on HT-29 [1] is recorded as 1.8. The Activity is 89.6 with HT-29 [2] and 92 in the test with HT-29 [3].

On to `COc1cc2oc(-c3ccccc3)cc(=O)c2c(O)c1C`, for which the Activity came out at 83.8 in the test with HT-29 [2] and 92.2 in the test with HT-29 [3].

As to `Cc1c(O)cc2oc(-c3ccccc3)cc(=O)c2c1O`, the Activity stood at 101 with HT-29 [2] and 104 in the test on HT-29 [3].

With `C=CC(C)(C)c1c(O)cc(O)c2c(=O)cc(-c3ccccc3)oc12`, the Caspase induction with HT-29 [1] is 1.1. In addition, the Activity in the test on HT-29 [2] stood at 57.7; in the test with HT-29 [3] it was 76.7.

Consider `C=CC(C)(C)c1c(O)cc(O)c2c(=O)c(OC)c(-c3ccccc3)oc12`, for which, in the test on HT-29 [1], the Caspase induction turned out to be 1.3. For the same compound, the Activity in the test with HT-29 [2] was 79.4; in the test on HT-29 [3], 79.3.

For the compound `CC(C)=CCc1c(O)cc2oc(-c3ccccc3)cc(=O)c2c1O`, the Activity in the test with HT-29 [2] and in the test with HT-29 [3] was 87.9 in each case.

Consider `CC(C)=CCc1c(O)cc(O)c2c(=O)cc(-c3ccccc3)oc12`, for which the Caspase induction in the test on HT-29 [1] came out at 0.9. The Activity with HT-29 [2] amounted to 75.5; in the test with HT-29 [3] it was 86.3.

`CC(C)=CCC/C(C)=C/CC/C(C)=C/COc1cc(O)c2c(=O)cc(-c3ccccc3)oc2c1`: the Activity stood at 83.3 in the test with HT-29 [2] and 87.8 in the test on HT-29 [3].

Regarding `CC(C)=CCc1c(O)cc(O)c2c(=O)cc(-c3ccc(O)cc3)oc12`, the figures for the Activity in the test with HT-29 [2] and with HT-29 [3] were 56.2 and 76.9, respectively.

Consider `COc1ccc(C(=O)/C=C(\O)c2ccc(O)cc2O)cc1`, for which the Activity in the test on HT-29 [2] was 96.6; in the test on HT-29 [3], 96.2.

Turning to `COc1c(-c2ccccc2)oc2c(O)c(O)c(CC=C(C)C)c(O)c2c1=O`, the Caspase induction in the test with HT-29 [1] was found to be 3.5. Besides, the Activity with HT-29 [2] is 71.8; with HT-29 [3], 59.8.

On to `CC(C)=CCOc1cc(O)cc2oc(-c3ccccc3)cc(=O)c12`, for which the Caspase induction with HT-29 [1] is given as 1.4. The Activity in the test on HT-29 [2] was determined as 19.4; in the test on HT-29 [3] it was 17.

In the case of `C=CC(C)(C)c1c(O)cc(O)c2c(=O)c(OC)c(-c3ccc(OC)cc3)oc12`, the Caspase induction in the test with HT-29 [1] is listed as 8.1. Besides, the results for the Activity in the test with HT-29 [2] and in the test with HT-29 [3] were 20.1 and 34.5, respectively.

On to `O=c1cc(-c2ccccc2)oc2cc(O)cc(O)c12` [CHRYSIN], for which, in the test with HT-29 [1], the Caspase induction came out at 0.8. Besides, the Activity with HT-29 [2] amounted to 62.8; in the test on HT-29 [3], 86.6.

In the case of `O=c1cc(-c2ccccc2)oc2cc(O)c(Cc3ccccc3)c(O)c12`, the Activity was 57.6 in the test with HT-29 [2] and 65.3 in the test on HT-29 [3].

In the case of `CC(C)=CCc1c(O)cc(O)c2c(=O)c(O)c(-c3ccc(O)cc3)oc12`, the Caspase induction in the test on HT-29 [1] amounted to 2.7. For the same compound, the Activity with HT-29 [2] is 71.1; in the test with HT-29 [3], 78.8.

As for `C=CC(C)(C)c1c(O)cc(O)c2c(=O)c(O)c(-c3ccc(OC)cc3)oc12`, the results for the Activity in the test with HT-29 [2] and in the test on HT-29 [3] were 42.1 and 56.4, respectively.

Take `O=C(/C=C/c1ccc(O)cc1)c1c(O)cc(O)cc1O` [4,2',4',6'-TETRAHYDROXYCHALCONE]: the Activity in the test on HT-29 [2] was 94.1; with HT-29 [3] it was 102.

Regarding `COc1ccc(-c2cc(=O)c3c(OC)c(OC)c(OC)cc3o2)cc1O`, the Activity in the test with HT-29 [2] stood at 102.1; in the test with HT-29 [3], 95.4.

On to `O=c1c(O)c(-c2ccc(O)c(O)c2)oc2cc(O)cc(O)c12` [QUERCETIN], for which the Caspase induction with HT-29 [1] was 1. In addition, the figures for the Activity in the test with HT-29 [2] and in the test on HT-29 [3] were 51.3 and 61.4, respectively.

`COc1cc(-c2oc3cc(O)cc(O)c3c(=O)c2OC)cc(OC)c1OC`: the Activity is given as 101.8 in the test with HT-29 [2] and 101.9 in the test with HT-29 [3].

Take `C=CC(C)(C)c1cc(C(=O)/C=C/c2ccccc2)c(O)cc1O`: in the test with HT-29 [1], the Caspase induction turned out to be 7.3. Further, the Activity was 15.6 in the test with HT-29 [2] and 35.4 with HT-29 [3].

In the case of `C=CC(C)(CC/C=C(\C)CCC=C(C)C)c1c(O)cc(O)c2c(=O)cc(-c3ccccc3)oc12` (configuration not stated), the Caspase induction in the test on HT-29 [1] is reported as 6.9. Further, the Activity in the test with HT-29 [2] came out at 24.5; in the test on HT-29 [3], 43.3.

Take `COc1ccc(-c2oc3cc(O)cc(O)c3c(=O)c2OC)c(OC)c1OC`: the Activity in the test with HT-29 [2] worked out at 91.5; with HT-29 [3] it was 89.7.

As for `COc1ccc(-c2oc3cc(O)cc(O)c3c(=O)c2OC)cc1` [ERMANIN], the Caspase induction in the test with HT-29 [1] was found to be 1.2. The values for the Activity in the test with HT-29 [2] and in the test on HT-29 [3] were 77.1 and 92, respectively.

In the case of `O=C1C[C@@H](c2ccc(O)cc2)Oc2cc(O)cc(O)c21` [NARINGENIN], the Activity is 94.8 in the test on HT-29 [2] and 102.2 in the test with HT-29 [3].

Consider `COc1cc(O)cc2oc(-c3ccccc3)cc(=O)c12`, for which the Activity with HT-29 [2] came to 107.6; with HT-29 [3] it was 104.7.

Take `O=c1cc(-c2ccccc2)oc2c(Cc3ccccc3)c(O)cc(O)c12`: the Activity in the test on HT-29 [2] amounted to 97.4; with HT-29 [3], 103.2.

As for `C=CC(C)(C)c1c(O)cc(O)c2c(=O)c(O)c(-c3ccccc3)oc12`, the Caspase induction with HT-29 [1] turned out to be 1.1. Also, the results for the Activity with HT-29 [2] and in the test on HT-29 [3] were 63 and 76.7, respectively.

For the compound `CC(C)=CCc1c(O)c(O)c2oc(-c3ccccc3)cc(=O)c2c1O`, in the test on HT-29 [1], the Caspase induction stood at 1.6. Besides, the Activity in the test with HT-29 [2] worked out at 71.7; with HT-29 [3], 67.4.

Consider `CC(C)=CCC/C(C)=C/COc1cc(O)c2c(=O)cc(-c3ccccc3)oc2c1`, for which the Caspase induction in the test on HT-29 [1] turned out to be 1.2. Further, the Activity with HT-29 [2] is recorded as 84.3; in the test on HT-29 [3], 90.4.

With `O=c1cc(-c2ccccc2)oc2cc(OCc3ccccc3)cc(O)c12`, the results for the Activity in the test with HT-29 [2] and with HT-29 [3] were 87.1 and 96.6, respectively.

Regarding `C=CC(C)(C)c1c(O)cc2oc(-c3ccccc3)cc(=O)c2c1O`, the Activity is 79.1 in the test with HT-29 [2] and 90.4 in the test with HT-29 [3].

On to `C=CC(C)(C)c1c(O)cc(O)c2c(=O)c(OC)c(-c3ccc(OC)c(OC)c3)oc12`, for which the Caspase induction in the test with HT-29 [1] stood at 5.2. In addition, the Activity is 4.7 with HT-29 [2] and 8.5 with HT-29 [3].

With `CC(C)=CCc1c(O)cc(O)c2c(=O)c(O)c(-c3ccc(O)c(O)c3)oc12`, the Caspase induction with HT-29 [1] came to 1.9. Moreover, the figures for the Activity in the test on HT-29 [2] and in the test with HT-29 [3] were 67 and 68, respectively.

In the case of `COc1cc(-c2cc(=O)c3c(OC)c(OC)c(OC)cc3o2)cc(OC)c1OC`, the Activity in the test on HT-29 [2] worked out at 100.7; with HT-29 [3], 94.2.
